Data: ChEMBL document CHEMBL1139031, “Synthesis and insecticidal activity of fluorinated 2-(2,6-dichloro-4-trifluoromethylphenyl)-2,4,5,6-tetrahydrocyclopentapyrazoles” (Bioorg Med Chem Lett, 2006)

Biological target: T1, GABA receptor subunit (Musca domestica, UniProt Q75NA5)
T1 sequence (Q75NA5 whole entry): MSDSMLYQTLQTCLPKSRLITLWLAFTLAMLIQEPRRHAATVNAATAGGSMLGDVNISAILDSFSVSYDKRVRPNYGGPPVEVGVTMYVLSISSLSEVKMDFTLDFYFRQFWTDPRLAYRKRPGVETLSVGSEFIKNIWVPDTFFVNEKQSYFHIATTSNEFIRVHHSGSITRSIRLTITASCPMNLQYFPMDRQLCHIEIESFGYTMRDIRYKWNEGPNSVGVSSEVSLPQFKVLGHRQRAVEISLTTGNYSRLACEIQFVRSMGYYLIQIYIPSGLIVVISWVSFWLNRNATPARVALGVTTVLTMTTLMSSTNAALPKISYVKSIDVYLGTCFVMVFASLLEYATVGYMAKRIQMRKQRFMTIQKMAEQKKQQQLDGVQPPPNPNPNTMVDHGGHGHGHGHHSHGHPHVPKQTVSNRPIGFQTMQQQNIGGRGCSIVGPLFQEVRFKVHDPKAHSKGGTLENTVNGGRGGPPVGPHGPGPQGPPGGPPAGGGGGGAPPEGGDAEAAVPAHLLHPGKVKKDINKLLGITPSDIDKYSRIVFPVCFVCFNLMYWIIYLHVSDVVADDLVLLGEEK
Test: Displacement of [3H]EBOB from housefly neuronal membrane GABA receptor
Details: not given
How it was run: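 Housefly neuronal membranes (0.5–1.0 mg/mL in added buffer) with 5.2 nM [3H]EBOB in ice-cold 10 mM phosphate, 300 mM NaCl, pH 7.5; DMSO compound solutions. Incubated 45 min at 24 °C, then filtered on polyethylenimine-soaked glass fiber; bound radioactivity counted. Membrane-free wells served as controls. Actives were retested at 24–48 final concentrations, and IC50 was taken at 50% of maximal inhibition.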
Molecule FC(F)(F)c1cc(Cl)c(-n2cc3c(n2)CC(F)(F)C3(F)F)c(Cl)c1 has an IC50 of under 0.1 µM. FC(F)(F)c1cc(Cl)c(-n2cc3c(n2)CCC3(F)F)c(Cl)c1 showed an IC50 of over 0.1 µM. FC1CCc2cn(-c3c(Cl)cc(C(F)(F)F)cc3Cl)nc21 (stereo not given) showed an IC50 of 0.29 µM. FC1Cc2nn(-c3c(Cl)cc(C(F)(F)F)cc3Cl)cc2C1(F)F (stereo not given) gave an IC50 of under 0.1 µM. In the case of FC1Cc2cn(-c3c(Cl)cc(C(F)(F)F)cc3Cl)nc2C1F (stereo not given), the IC50 is reported as 0.2 µM. O=C1CCc2nn(-c3c(Cl)cc(C(F)(F)F)cc3Cl)cc21 showed an IC50 of 0.47 µM. FC1(F)Cc2cn(-c3c(Cl)cc(C(F)(F)F)cc3Cl)nc2C1 showed an IC50 of 0.2 µM. CC1CCc2nn(-c3c(Cl)cc(C(F)(F)F)cc3Cl)cc21 (stereo not given) showed an IC50 of 0.03 µM. With O=C1c2cn(-c3c(Cl)cc(C(F)(F)F)cc3Cl)nc2CC1F (stereo not given) the IC50 was 0.32 µM. FC1CCc2nn(-c3c(Cl)cc(C(F)(F)F)cc3Cl)cc21 (stereo not given) gave an IC50 of 1.7 µM.

Biological target: not listed separately
Test: Selectivity for housefly GABA receptor over mouse GABA receptor
Details: not given
For FC(F)(F)c1cc(Cl)c(-n2cc3c(n2)CC(F)(F)C3(F)F)c(Cl)c1, the selectivity ratio was over 0.5. For FC(F)(F)c1cc(Cl)c(-n2cc3c(n2)CCC3(F)F)c(Cl)c1, the selectivity ratio was under 10. For FC1CCc2cn(-c3c(Cl)cc(C(F)(F)F)cc3Cl)nc21 (stereo not given), the selectivity ratio was 10. With FC1Cc2nn(-c3c(Cl)cc(C(F)(F)F)cc3Cl)cc2C1(F)F (stereo not given) the selectivity ratio was over 10. Work on FC1Cc2cn(-c3c(Cl)cc(C(F)(F)F)cc3Cl)nc2C1F (stereo not given) yielded a selectivity ratio of 5. O=C1CCc2nn(-c3c(Cl)cc(C(F)(F)F)cc3Cl)cc21 gave a selectivity ratio of 42. In the case of FC1(F)Cc2cn(-c3c(Cl)cc(C(F)(F)F)cc3Cl)nc2C1, the selectivity ratio is reported as 1. In the case of CC1CCc2nn(-c3c(Cl)cc(C(F)(F)F)cc3Cl)cc21 (stereo not given), the selectivity ratio is reported as 126. O=C1c2cn(-c3c(Cl)cc(C(F)(F)F)cc3Cl)nc2CC1F (stereo not given) gave a selectivity ratio of 10. FC1CCc2nn(-c3c(Cl)cc(C(F)(F)F)cc3Cl)cc21 (stereo not given) showed a selectivity ratio of over 5.

Tested on: Musca domestica
Test: Insecticidal activity against housefly at 100 mM by contact assay
Assay type: functional
Details: not given
How it was run: (§1)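 Newly emerged houseflies were CO2-sedated and fed 10% sucrose for 2–4 h. Compound in DMSO with isopropanol was rolled to coat glass tubes and air-dried for 24–48 h, with a DMSO-only control. Twenty flies, sedated by refrigeration at 0–4 °C, were placed in each tube. Healthy, moribund and dead flies were counted after 24 h.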
With CC1CCc2nn(-c3c(Cl)cc(C(F)(F)F)cc3Cl)cc21 (stereo not given) the Activity was 10%.

Same assay, conditions: Musca domestica; read-out: LD50 (the source's name)
Work on FC(F)(F)c1cc(Cl)c(-n2cc3c(n2)CCC3(F)F)c(Cl)c1 yielded an LC50 of 88000 µM. For FC1Cc2cn(-c3c(Cl)cc(C(F)(F)F)cc3Cl)nc2C1F (stereo not given), the LC50 was 79000 µM. Molecule O=C1CCc2nn(-c3c(Cl)cc(C(F)(F)F)cc3Cl)cc21 has an LC50 of 81000 µM.

Tested on: Musca domestica
Test: Insecticidal activity against housefly by contact assay
Assay type: functional
Design: concentration or dose not given beside the values
Details: not given
How it was run: as §1
In the case of FC1CCc2cn(-c3c(Cl)cc(C(F)(F)F)cc3Cl)nc21 (stereo not given), the Activity is reported as 85%. For FC1Cc2nn(-c3c(Cl)cc(C(F)(F)F)cc3Cl)cc2C1(F)F (stereo not given), the Activity was 100%. Work on FC1(F)Cc2cn(-c3c(Cl)cc(C(F)(F)F)cc3Cl)nc2C1 yielded an Activity of 87.9%. For O=C1c2cn(-c3c(Cl)cc(C(F)(F)F)cc3Cl)nc2CC1F (stereo not given), the Activity was 57.5%. For FC1CCc2nn(-c3c(Cl)cc(C(F)(F)F)cc3Cl)cc21 (stereo not given), the Activity was 7%.

Tested on: Ctenocephalides felis
Test: Insecticidal activity against cyclodiene resistant allele-homozygous serine S/S flea by contact assay
Assay type: functional
Details: read-out: LC50
How it was run: (§2)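 Contact vial assay with cat fleas of the cyclodiene-resistant homozygous serine (CO) or sensitive homozygous alanine (ARC) strain. Compound in DMSO was dried onto a glass-fiber disk for 24–48 h, and a DMSO-only disk was the control. Twenty newly emerged fleas, sedated at 0–4 °C, were sealed in each vial and held in the dark. Dead fleas were counted after 24 h, and percentage mortality was calculated.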
Molecule CC1CCc2nn(-c3c(Cl)cc(C(F)(F)F)cc3Cl)cc21 (stereo not given) has an LC50 of 10000 µM.

Same assay, conditions: read-out: LD50 (the source's name)
For FC(F)(F)c1cc(Cl)c(-n2cc3c(n2)CC(F)(F)C3(F)F)c(Cl)c1, the LC50 was under 500 µM. FC(F)(F)c1cc(Cl)c(-n2cc3c(n2)CCC3(F)F)c(Cl)c1 showed an LC50 of 1000 µM. Molecule FC1CCc2cn(-c3c(Cl)cc(C(F)(F)F)cc3Cl)nc21 (stereo not given) has an LC50 of 11000 µM. In the case of FC1Cc2nn(-c3c(Cl)cc(C(F)(F)F)cc3Cl)cc2C1(F)F (stereo not given), the LC50 is reported as 1000 µM. FC1(F)Cc2cn(-c3c(Cl)cc(C(F)(F)F)cc3Cl)nc2C1 showed an LC50 of 2000 µM.

Tested on: Ctenocephalides felis
Test: Insecticidal activity against heterozygous S/A flea by contact assay
Assay type: functional
Details: not given
CC1CCc2nn(-c3c(Cl)cc(C(F)(F)F)cc3Cl)cc21 (stereo not given) gave an LC50 of 3000 µM.

Tested on: Ctenocephalides felis
Test: Insecticidal activity against ARC sensitive homozygous alanine A/A flea at 100 mM by contact assay
Assay type: functional
Details: not given
How it was run: as §2
FC(F)(F)c1cc(Cl)c(-n2cc3c(n2)CC(F)(F)C3(F)F)c(Cl)c1 showed an Activity of 100%. FC(F)(F)c1cc(Cl)c(-n2cc3c(n2)CCC3(F)F)c(Cl)c1 gave an Activity of 100%. With FC1CCc2cn(-c3c(Cl)cc(C(F)(F)F)cc3Cl)nc21 (stereo not given) the Activity was 95%. For FC1Cc2nn(-c3c(Cl)cc(C(F)(F)F)cc3Cl)cc2C1(F)F (stereo not given), the Activity was 100%. With FC1Cc2cn(-c3c(Cl)cc(C(F)(F)F)cc3Cl)nc2C1F (stereo not given) the Activity was 100%. Work on O=C1CCc2nn(-c3c(Cl)cc(C(F)(F)F)cc3Cl)cc21 yielded an Activity of 16.5%. FC1(F)Cc2cn(-c3c(Cl)cc(C(F)(F)F)cc3Cl)nc2C1 showed an Activity of 100%. For CC1CCc2nn(-c3c(Cl)cc(C(F)(F)F)cc3Cl)cc21 (stereo not given), the Activity was 100%. In the case of O=C1c2cn(-c3c(Cl)cc(C(F)(F)F)cc3Cl)nc2CC1F (stereo not given), the Activity is reported as 95.4%.

Tested on: Ctenocephalides felis
Test: Insecticidal activity against cyclodiene resistant allele-homozygous serine S/S flea at 100 mM by contact assay
Assay type: functional
Details: not given
How it was run: as §2
O=C1c2cn(-c3c(Cl)cc(C(F)(F)F)cc3Cl)nc2CC1F (stereo not given) gave an Activity of 10.8%. FC1CCc2nn(-c3c(Cl)cc(C(F)(F)F)cc3Cl)cc21 (stereo not given) gave an Activity of 36%.

Tested on: not listed separately
Test: Half life in mouse liver microsome
Assay type: ADME
Details: liver microsomes
FC1Cc2nn(-c3c(Cl)cc(C(F)(F)F)cc3Cl)cc2C1(F)F (stereo not given) gave a half-life of 64.7 min. Work on FC1Cc2cn(-c3c(Cl)cc(C(F)(F)F)cc3Cl)nc2C1F (stereo not given) yielded a half-life of 22.4 min.

Species on record: Canis familiaris
Test: Half life in dog liver microsome
Assay type: ADME, Canis lupus familiaris
Details: microsomes
For FC1Cc2nn(-c3c(Cl)cc(C(F)(F)F)cc3Cl)cc2C1(F)F (stereo not given), the T1/2 was “Stable”. With FC1Cc2cn(-c3c(Cl)cc(C(F)(F)F)cc3Cl)nc2C1F (stereo not given) the T1/2 was “Stable”.

Species on record: Mus musculus
Test: Clearance in mouse
Assay type: ADME, organism-based
Details: in vitro
For FC1Cc2nn(-c3c(Cl)cc(C(F)(F)F)cc3Cl)cc2C1(F)F (stereo not given), the CL was 109.2 pmol/min/mg. Work on FC1Cc2cn(-c3c(Cl)cc(C(F)(F)F)cc3Cl)nc2C1F (stereo not given) yielded a CL of 255.1 pmol/min/mg.

Species on record: Canis familiaris
Test: Clearance in dog
Assay type: ADME, organism-based, Canis lupus familiaris
Details: in vitro
With FC1Cc2nn(-c3c(Cl)cc(C(F)(F)F)cc3Cl)cc2C1(F)F (stereo not given) the CL was “Stable”. With FC1Cc2cn(-c3c(Cl)cc(C(F)(F)F)cc3Cl)nc2C1F (stereo not given) the CL was “Stable”.

Biological target: GABA-A receptor; anion channel
Test: Binding affinity to mouse brain GABA receptor
Details: not given
How it was run: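 Displacement of [3H]EBOB (5.2 nM, 38 Ci/mmol) from neuronal membranes (0.5–1.0 mg/mL), housefly or mouse brain, in ice-cold 10 mM phosphate, 300 mM NaCl, pH 7.5. Compound added from DMSO. Membrane-free wells served as controls. Incubated 45 min at 24 °C, then filtered on polyethylenimine-soaked glass fiber and bound radioactivity counted. IC50 (50% of maximal inhibition) taken from 24–48 concentrations.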
Molecule FC(F)(F)c1cc(Cl)c(-n2cc3c(n2)CC(F)(F)C3(F)F)c(Cl)c1 has an IC50 of 0.05 µM. FC(F)(F)c1cc(Cl)c(-n2cc3c(n2)CCC3(F)F)c(Cl)c1 showed an IC50 of 1 µM. For FC1CCc2cn(-c3c(Cl)cc(C(F)(F)F)cc3Cl)nc21 (stereo not given), the IC50 was 2.9 µM. FC1Cc2nn(-c3c(Cl)cc(C(F)(F)F)cc3Cl)cc2C1(F)F (stereo not given) showed an IC50 of 1 µM. Work on FC1Cc2cn(-c3c(Cl)cc(C(F)(F)F)cc3Cl)nc2C1F (stereo not given) yielded an IC50 of 1 µM. In the case of O=C1CCc2nn(-c3c(Cl)cc(C(F)(F)F)cc3Cl)cc21, the IC50 is reported as 20 µM. With FC1(F)Cc2cn(-c3c(Cl)cc(C(F)(F)F)cc3Cl)nc2C1 the IC50 was 0.175 µM. With CC1CCc2nn(-c3c(Cl)cc(C(F)(F)F)cc3Cl)cc21 (stereo not given) the IC50 was 3.8 µM. O=C1c2cn(-c3c(Cl)cc(C(F)(F)F)cc3Cl)nc2CC1F (stereo not given) gave an IC50 of 3.2 µM. For FC1CCc2nn(-c3c(Cl)cc(C(F)(F)F)cc3Cl)cc21 (stereo not given), the IC50 was over 10 µM.
